Screening results (PubChem)
H9c2 protect: protects H9c2 cardiomyocytes from peroxide injury | hit rate 0.63% among 360,000 | protection from H2O2 cell death, % at 20 µM | AID 588492 | H2O2 injury protection, ATPLite, 2 h;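 active = compounds giving at least 50% protection of heart cells from peroxide-induced death in the single-dose screen, raw or plate-pattern-corrected value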;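 note: 0% = DMSO wells with peroxide and 100% = DMSO wells without peroxide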
PfG6PD inh: PfG6PD (Plasmodium falciparum) enzyme inhibition; PfGluPho enzyme, NADPH resazurin-diaphorase fluorescence; inhibition, % at 20 µM; hit rate 0.78% among 350,000;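 active = inhibition reaching at least a set limit at 20 µM in the primary screen, cut at about 59% in these data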;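 note: 0% = DMSO wells with substrate and 100% = DMSO wells lacking glucose-6-phosphate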
aDG glyco up: increases alpha dystroglycan glycosylation | Pro5-aDG cells, alpha-DG glycosylation AlphaScreen (IIH6); 0% Pro5, 100% B10-LARGE cell signal | activation, % at 10 µM | hit rate 0.22% among 360,000 | AID 624168;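 active = activation of at least 8% versus controls, or a plate z-score of at least 8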;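 note: Pro5 are CHO cells carrying HIG-tagged alpha-DG that lacks glycosylation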
B2AR ag: human beta-2 adrenergic receptor agonism by FAP; Am2.2-beta2AR cells, FAP receptor internalization, flow cytometry; P07550; response, % (test concentration not listed); hit rate 0.43% among 340,000;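 active = response above a set limit, near 3 SD of response in nonfluorescent compounds, cut at about 42% in these data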
Target sequence (P07550 whole entry, looked up): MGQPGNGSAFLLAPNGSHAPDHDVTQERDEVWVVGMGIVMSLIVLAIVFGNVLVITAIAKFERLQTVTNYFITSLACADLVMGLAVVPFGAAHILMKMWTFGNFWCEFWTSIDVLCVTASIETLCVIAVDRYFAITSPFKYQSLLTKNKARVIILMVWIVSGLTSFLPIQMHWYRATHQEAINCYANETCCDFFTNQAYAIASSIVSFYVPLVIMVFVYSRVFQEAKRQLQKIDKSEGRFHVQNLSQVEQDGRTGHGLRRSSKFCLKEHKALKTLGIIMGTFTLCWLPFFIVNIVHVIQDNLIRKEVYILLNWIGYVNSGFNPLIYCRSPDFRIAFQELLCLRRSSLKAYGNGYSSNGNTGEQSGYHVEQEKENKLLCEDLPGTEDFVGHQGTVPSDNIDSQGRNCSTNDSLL
HKDC1 inhibitor: blocks human hexokinase HKDC1 activity. Q2TB90. AID 493160. inhibition, % at 20 µM. hit rate 0.16% among 340,000. recombinant HKDC1, G6PDH/diaphorase resazurin coupled fluorescence;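 active = inhibition above about 35% when tested at 20 µM, limit read from the data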;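 note: plate controls were DMSO wells with enzyme for no effect and DMSO wells lacking enzyme for full effect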
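Assay system – recombinant HKDC1 (HK5) hexokinase enzyme, produced in-house · Input – HKDC1 at 5 µg/mL · Reagent – glucose plus 1 mM ATP as hexokinase substrates · Timing – 90 min reaction incubation at room temperature, dark · Measured by – G6PDH/diaphorase-coupled fluorescence, 1 mM NADP, 100 µM resazurin, 525/613 nm · Benchmarks – DMSO-enzyme wells negative, buffer-substituted wells positive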
UCH37 inh: human UCH37 deubiquitinating enzyme inhibition; purified proteasome/UCH37, Ub-AMC cleavage fluorescence; inhibition, % (test concentration not listed); hit rate 0.33% among 330,000;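 active = mean inhibition over replicate wells above about 20%, limit read from the data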;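 note: 0% = compound-free wells with enzyme and 100% = wells lacking proteasome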
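Material: human UCH37 enzyme supplied as purified proteasome complex / Amount: 0.15 nM proteasome as dispensed / Buffer or medium: pH 7.4 Tris-HCl (50 mM) with ovalbumin, ATP-MgCl2, DTT / Times: preincubation 30 min, reaction 25 min, room temperature / Technique: AMC fluorescence from Ub-AMC cleavage, excitation 355 nm, emission 460 nm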
HKDC1 act conf2: HKDC1 (human) activation, single-dose confirmed; AID 504708; hit rate 14% among 740; inhibition, % at 20 µM; recombinant HKDC1, G6PDH/diaphorase resazurin fluorescence; stronger effect = lower value; shares compounds with HKDC1 inhibitor;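 active = inhibition at or below a set negative limit, negative inhibition meaning the enzyme was activated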
* marks the source's active call; other numbers are inactive results; · = no result shown. Compounds with a hit are over-represented: about 2.1% of the library has one in this group of screens.

SMILES	H9c2 protect	PfG6PD inh	aDG glyco up	B2AR ag	HKDC1 inhibitor	UCH37 inh	HKDC1 act conf2
O=c1[nH]nc(-c2cccs2)c2ccccc12	70*	12	0	-3	1	-2	·
CCCN(CCC)C(=S)NC(=O)c1ccc(-c2ccccc2)cc1	20	-3	0	-1	-48	2	-26
O=C1C=CC(=O)c2c(O)c(CO)c(CO)c(O)c21	-20	33	0	2	49*	·	39
CCCc1c(C(=O)NN=Cc2cccc3ccccc23)nnn1-c1nonc1N	·	·	·	·	·	0	·
COc1ccc(-c2[nH]c(-c3ccc(SC)cc3)nc2SCC(=O)Nc2nccs2)cc1	9	15	0	8	-54	·	-36*
COCCn1c(SCC(=O)Nc2sc(C)c(C)c2C#N)nnc1-c1ccc(OC)cc1	-1	-9	0	-2	-6	6	·
CN1CCSc2ccc(C(=O)NCc3cccc(Br)c3)cc21	0	57	0	0	1	-129	·
O=c1[nH]c(=O)c2nc3c4ccccc4c4ccccc4c3nc2[nH]1	4	3	0	-4	37*	·	-2
COc1ccc(C=NNC(=O)Cc2n[nH]c(=O)[nH]c2=O)cc1	·	·	·	·	·	2	·
Cc1cc(C)cc(NC(=O)N2CCC(C(=O)c3ccc(F)cc3)CC2)c1	-7	4	1	1	20	4	·
CCCOc1ccc(C(=O)OCC(=O)NCCc2ccc(OCC)c(OCC)c2)cc1OC	7	-5	0	-2	2	1	·
CCC(=NNc1ccccc1)c1cnnc(-c2ccccc2)n1	·	·	·	·	·	8	·
CC(CC(=O)NC1CCCC1)=NNC(=O)Cc1cccs1	·	·	·	·	·	3	·
CC(=NNc1nc2ccccc2o1)c1cc2ccccc2cn1	16	40	0	-134	-48	·	-77*
COC(=O)c1c(NC(=O)CCC(=O)O)sc(Cc2ccccc2)c1C	6	-34	0	10	-1	2	·
CC1CCCC(NC(=O)COC(=O)c2ccc([N+](=O)[O-])o2)C1C (stereo not given)	5	23	0	-1	-4	13	·
Cn1nccc1C(=O)N1CCN(c2cccc(C(F)(F)F)c2)CC1	-2	1	0	1	-3	0	·
COc1cc(/C=C(\C#N)c2nc3ccc(C)cc3[nH]2)cc([N+](=O)[O-])c1O	3	14	0	9	41*	24*	42
Cc1ccc(C=NNC(=O)c2cccc(S(=O)(=O)Nc3ccccc3Cl)c2)o1	·	·	·	·	·	5	·
CCOc1ccccc1Nc1nnc(SCc2nnc(-c3cc(OC)c(OC)c(OC)c3)o2)s1	68*	42	0	12	48*	3	45
O=S(=O)(NC1c2cccc3cccc(c23)C1N1CCNCC1)c1ccccc1 (stereo not given)	3	-42	1	21	-56	5	-95*
Cc1ccccc1C=NNc1ncnc2nc[nH]c12	·	·	·	·	·	9	·
CC(=O)NC1C(=O)N(CCN2CCOCC2)c2ccc(C)cc21 (stereo not given)	11	17	0	3	86*	14	70
CCCCNC(=O)c1sc(=S)n2c1[nH]c(=O)c1ccc(C(=O)NCCc3ccc(OC)c(OC)c3)cc12	15	46	0	-2	48*	13	50
Cc1cc(=O)c2ccccc2n1CC(=O)NCc1ccccc1	-3	-7	1	-3	-8	3	·
SMILES	H9c2 protect	PfG6PD inh	aDG glyco up	B2AR ag	HKDC1 inhibitor	UCH37 inh	HKDC1 act conf2
CCOC(=O)c1c(C)[nH]c(C2=NNC(=Nc3ccccc3)SC2)c1C	-1	15	1	-3	-306	-2	-141*
Fc1ccc(N2C(=S)SC(=Nc3ccccc3)C2=Nc2ccccc2)cc1	-10	7	0	-10	-50	·	-32
CC(=NNC(=O)c1nnn(-c2nonc2N)c1-c1ccc2c(c1)OCO2)c1ccc(C)cc1	·	·	·	·	·	-10	·
CC(C)(C)n1nnnc1C(c1cccnc1)N1CCN(c2cccc(C(F)(F)F)c2)CC1 (stereo not given)	1	-8	1	-3	1	-1	·
COC(=O)c1cccc(S(=O)(=O)N(Cc2ccco2)Cc2cc3cc(OC)ccc3[nH]c2=O)c1	78*	21	0	17	11	-9	·
CCCc1nc2oc3c(NCC4CCCO4)ncnc3c2c2c1COC(C)(C)C2 (stereo not given)	22	42	0	-6	35*	-60	29
COc1ccc(C=NN2CCN(c3ccc(Cl)cc3)CC2)cc1O	·	·	·	·	·	5	·
O=C(NN=Cc1ccc(-c2ccccc2[N+](=O)[O-])o1)c1cccnc1	·	·	·	·	·	20	·
Cc1cccc(NC(=S)NN=C2CCCCc3ccccc32)c1	·	·	·	·	·	1	·
N#C/C(C(N)=O)=c1/ccc2c(c1)N1C3=C(CCCC3)CC3CCCCC31N=2 (stereo not given)	·	44	·	·	52*	·	·
COc1ccc(NS(=O)(=O)c2cc(NC(=O)c3ccccn3)ccc2OC)cc1Br	-4	-16	1	-7	-2	0	·
CCn1c2ccccc2c2nnc(SCc3ccc(C(=O)OC)o3)nc21	0	27	0	-5	29	0	21
O=C(CCNC(=O)c1ccc([N+](=O)[O-])cc1)NCCC1=CCCCC1	-1	5	0	-4	35*	6	-26
COc1ccc(N2C(=O)NC(NS(=O)(=O)c3ccccc3)(C(F)(F)F)C2=O)cc1 (stereo not given)	9	-12	1	3	-4	3	·
COc1cccc(CC(Cc2nc3ccccc3[nH]2)c2nc3ccccc3[nH]2)c1 (stereo not given)	4	9	0	-14	50*	-1	-28
O=C(CSc1n[nH]c(-c2cccnc2)n1)Nc1ccc([N+](=O)[O-])cc1Br	5	26	0	-4	46*	2	56
COc1cc(C=NNS(=O)(=O)c2ccccc2)c(OC)c(OC)c1	·	·	·	·	·	3	·
COC(=O)c1c(NC(=O)c2ccc(C)cc2)csc1C	-3	42	0	2	0	·	·
COC(=O)CCC(=O)OC1(C)C(=O)C2=CN(Cc3ccc4c(c3)OCO4)C(c3ccc(OC)cc3)=CC2=C(Br)C1=O (stereo not given)	-4	67*	0	11	40*	·	-5
COc1cc(C=NNc2ccc3ccccc3c2)ccc1OC(=O)c1ccco1	·	·	·	·	·	-18	·
COC(=O)c1oc2c(c1C)C(=O)CC(C)(C)C2	14	13	0	5	-10	1	·
COc1cccc(-c2cc(NC=O)c3ncc(-c4cccc(C(=O)N(C)C)c4)n3c2)c1	32	·	0	·	·	·	·
COc1ccc(NC(=O)COc2ccc(C=Nn3c(C)nnc3C)cc2OC)cc1	·	·	·	·	·	5	·
COCc1cc(C2C(C(=O)c3ccco3)=C(O)C(=O)N2CCOCCO)ccc1O (stereo not given)	-3	5	0	6	35*	7	-40*
